In brackets after ≈: the same amount, converted by molar mass.
How the values were obtained:
[1] = In vitro antibacterial activity against Aerobically grown Pasteurella haemolytica (59B018); format: functional; details: Mannheimia haemolytica
Procedure, shortened: (§1)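 Agar dilution MICs. Aerobic strains were tested on brain heart infusion agar and incubated aerobically at 37 °C for 18–20 h.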

Trueperella pyogenes = assay: In vitro antibacterial activity against anaerobically grown Actinomyces pyogenes (14D002); format: functional
Procedure, shortened: (§2)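 Agar dilution MICs. Anaerobic strains were tested on tryptose agar with 5% bovine blood and incubated 48 h at 39 °C in an anaerobe chamber under N2/CO2/H2 (80:10:10).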

Salmonella enterica [2] = assay: In vitro antibacterial activity against aerobically grown Salmonella choleraesuis (58B015); format: functional
[3] = tested on: Bordetella bronchiseptica; assay: In vitro antibacterial activity against aerobically grown Bordetella bronchiseptica (73A009); format: functional; procedure, shortened: as §1
[4] = In vitro evaluation for antibacterial activity against anaerobically grown Treponema hyodysenteriae (94A007); format: functional; details: Brachyspira hyodysenteriae
[5] = tested on: Actinobacillus pleuropneumoniae; assay: In vitro antibacterial activity against anaerobically grown Actinobacillus pleuropneumoniae ([…]); format: functional; procedure, shortened: as §2
Escherichia coli [6] = assay: In vitro antibacterial activity against aerobically grown Escherichia coli (51A538); format: functional; procedure, shortened: as §1
Pasteurella multocida [7] = assay: In vitro antibacterial activity against aerobically grown Pasteurella multocida (59A006); format: functional; procedure, shortened: as §1
Phocaeicola vulgatus = assay: In vitro antibacterial activity against anaerobically grown Bacteroides vulgatus (78D029); format: functional; procedure, shortened: as §2
Staphylococcus aureus [8] = assay: In vitro antibacterial activity against aerobically grown Staphylococcus aureus (54B004); format: functional; procedure, shortened: as §1
Clostridium perfringens = assay: microbe, parasite or virus in culture; format: functional
Escherichia coli [9] = assay: Escherichia coli DNA cleavage endpoint value which is the minimum amount required (in micro g/mL) to induce detectable cleavage of supercoiled pBR322 substrate to linear form (gyrase); format: functional; details: read-out: MIC
Procedure, shortened: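 DNA gyrase A and B subunits were purified from E. coli overproducers. About 2 units of holoenzyme were incubated with pBR322 in Tris-HCl pH 7.5 containing MgCl2, spermidine, DTT, 0.2 mM ATP, BSA and tRNA. Drug was added as 2-fold serial dilutions, and reactions ran for 60 min at 25 °C. Reactions were stopped with SDS and proteinase K, then run on agarose and stained with ethidium. The endpoint was the lowest concentration giving detectable linear DNA.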

Pasteurella multocida [10] = assay: In vivo protective dose was evaluated Pasteurella multocida (59A006) in mouse(sc); format: functional; details: read-out: PD50
Procedure, shortened: (§3)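 Female CF-1 mice (15 g), groups of 10, challenged ip with 0.5 mL bacterial suspension (P. multocida 59A006 or E. coli 51A266 at 3.0 × 10^8 cfu/mL; S. choleraesuis 58B010 at 8.5 × 10^2 cfu/mL). Drug given sc or po at 30 min, 4 h and 24 h after challenge; survival recorded at 96 h; PD50 by probit analysis.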

Staphylococcus aureus [11] = assay: In vitro antibacterial activity against Aerobically grown Staphylococcus aureus (54B004); format: functional; procedure, shortened: as §1
Pasteurella multocida [12] = assay: In vitro antibacterial activity against Aerobically grown Pasteurella multocida (59A006); format: functional; procedure, shortened: as §1
Escherichia coli [13] = assay: In vitro antibacterial activity against Aerobically grown Escherichia coli (51A538); format: functional; procedure, shortened: as §1
Salmonella enterica [14] = assay: In vitro antibacterial activity against Aerobically grown Salmonella choleraesuis (58B015); format: functional
[15] = tested on: Bordetella bronchiseptica; assay: In vitro antibacterial activity against Aerobically grown Bordetella bronchiseptica (73A009); format: functional; procedure, shortened: as §1
[16] = Compound was evaluated for aqueous solubility at pH 7.2; details: buffer
Pasteurella multocida [17] = assay: In vivo protective dose was evaluated against Pasteurella multocida (59A006) in mouse(sc); format: functional; details: read-out: PD50; procedure, shortened: as §3
Escherichia coli [18] = assay: In vivo protective dose was evaluated against Escherichia coli (51A266) in mouse(sc); format: functional; details: read-out: PD50; procedure, shortened: as §3
Pasteurella multocida [19] = assay: In vivo protective dose was evaluated against Pasteurella multocida (59A006) in mouse(po); format: functional; details: read-out: PD50; procedure, shortened: as §3
Mannheimia haemolytica = assay: Compound was evaluated for minimum effective dose against Pasteurella haemolytica, intramuscular dose administration; format: functional; details: im, read-out: MED
Procedure, shortened: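 Calves acid-treated intratracheally with 0.6 mL 8% acetic acid at 24 h and 4 h before endotracheal challenge with 50 mL P. haemolytica B280PA (~5 × 10^8 cfu/mL). im dosing of 2.5% or 5% solution in sterile water, day 0 and day 1 (SID × 2). Clinical signs and temperature recorded days 0–5; lungs scored and cultured. MED = lowest dose giving significant (65%) reduction of lung pathology.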

Escherichia coli [20] = assay: In vivo protective dose was evaluated against Escherichia coli (51A266) in mouse(po); format: functional; details: read-out: PD50; procedure, shortened: as §3
[21] = tested on: Actinobacillus pleuropneumoniae; assay: Compound was evaluated for minimum effective dose against Actinobacillus pleuropneumonia, intramuscular dose administration; details: im, read-out: MED

Structure (SMILES) | MIC [1] | MIC (Trueperella pyogenes) | MIC (Salmonella enterica [2]) | MIC [3] | MIC [4] | MIC [5] | MIC (Escherichia coli [6]) | MIC (Pasteurella multocida [7]) | MIC (Phocaeicola vulgatus) | MIC (Staphylococcus aureus [8]) | MIC (Clostridium perfringens) | minimum concentration inducing gyrase-mediated DNA cleavage (Escherichia coli [9]) | ED50 (Pasteurella multocida [10]) | ED50 (Pasteurella multocida [17]) | ED50 (Escherichia coli [18]) | further results
CCn1cc(C(=O)O)c(=O)c2cc(F)c(N3CC[C@H]4CCC(C3)N4C)cc21 | 1.56 µg/mL (≈ 4.18 µM) | > 3.13 µg/mL | > 1.56 µg/mL | > 1.56 µg/mL | > 3.13 µg/mL | 0.78 µg/mL (≈ 2.09 µM) | > 1.56 µg/mL | 0.39 µg/mL (≈ 1.04 µM) | > 3.13 µg/mL | 1.56 µg/mL (≈ 4.18 µM) | 1.56 µg/mL (≈ 4.18 µM) | 1.56 µg/mL | 1.03 mg/kg |  |  | 
CN1C[C@@H]2C[C@H]1CN2c1c(F)cc2c(=O)c(C(=O)O)cn(-c3ccc(F)cc3)c2c1Cl | 0.78 µg/mL (≈ 1.75 µM) | > 3.13 µg/mL |  |  | > 3.13 µg/mL | 0.78 µg/mL (≈ 1.75 µM) |  |  | > 3.13 µg/mL |  | 0.78 µg/mL (≈ 1.75 µM) | 1.56 µg/mL |  |  |  | MIC (Staphylococcus aureus [11]): 0.78 µg/mL (≈ 1.75 µM); MIC (Pasteurella multocida [12]): 0.05 µg/mL (≈ 0.112 µM); MIC (Escherichia coli [13]): 0.78 µg/mL (≈ 1.75 µM); MIC (Salmonella enterica [14]): 1.56 µg/mL (≈ 3.5 µM); MIC [15]: > 1.56 µg/mL
O=C(O)c1cn(C2CC2)c2cc(N3C[C@@H]4C[C@H]3CN4)c(F)cc2c1=O | 0.2 µg/mL (≈ 0.582 µM) | 3.13 µg/mL (≈ 9.12 µM) | 0.05 µg/mL (≈ 0.146 µM) | > 1.56 µg/mL | 1.56 µg/mL (≈ 4.54 µM) | 0.1 µg/mL (≈ 0.291 µM) | 0.1 µg/mL (≈ 0.291 µM) | 0.2 µg/mL (≈ 0.582 µM) | > 3.13 µg/mL | 1.56 µg/mL (≈ 4.54 µM) | 0.1 µg/mL (≈ 0.291 µM) | 0.39 µg/mL |  | 0.2 mg/kg | 0.92 mg/kg | solubility [16]: 77 µg/mL (≈ 224 µM)
CN1C[C@H]2C[C@@H]1CN2c1cc2c(cc1F)c(=O)c(C(=O)O)cn2C1CC1 | 0.05 µg/mL (≈ 0.14 µM) | 3.13 µg/mL (≈ 8.76 µM) | 0.1 µg/mL (≈ 0.28 µM) | 1.56 µg/mL (≈ 4.37 µM) | 1.56 µg/mL (≈ 4.37 µM) | 0.05 µg/mL (≈ 0.14 µM) | 0.05 µg/mL (≈ 0.14 µM) | 0.02 µg/mL (≈ 0.056 µM) | 3.13 µg/mL (≈ 8.76 µM) | 0.39 µg/mL (≈ 1.09 µM) | 0.2 µg/mL (≈ 0.56 µM) | 0.19 µg/mL | 0.22 mg/kg |  |  | 
CN1[C@@H]2CC[C@H]1CN(c1cc3c(cc1F)c(=O)c(C(=O)O)cn3C1CC1)C2 | 0.1 µg/mL (≈ 0.269 µM) | 3.13 µg/mL (≈ 8.43 µM) | 0.2 µg/mL (≈ 0.538 µM) | 1.56 µg/mL (≈ 4.2 µM) | 0.78 µg/mL (≈ 2.1 µM) | 0.39 µg/mL (≈ 1.05 µM) | 0.1 µg/mL (≈ 0.269 µM) | 0.05 µg/mL (≈ 0.135 µM) | 1.56 µg/mL (≈ 4.2 µM) | 0.1 µg/mL (≈ 0.269 µM) | 0.1 µg/mL (≈ 0.269 µM) | 0.78 µg/mL |  | 0.37 mg/kg | 0.15 mg/kg | ED50 (Pasteurella multocida [19]): 0.98 mg/kg; minimal effective dose (Mannheimia haemolytica): 0.3 mg/kg; ED50 (Escherichia coli [20]): 3.8 mg/kg; minimal effective dose [21]: 0.3 mg/kg

— ChEMBL document CHEMBL1126160, “Synthesis and structure-activity relationships of 7-diazabicycloalkylquinolones, including danofloxacin, a new quinolone antibacterial agent for veterinary medicine” (J Med Chem, 1992)
